According to ChEMBL document CHEMBL1125376, “Class III antiarrhythmic activity of novel substituted 4-[(methylsulfonyl)amino]benzamides and sulfonamides” (J Med Chem, 1992):
Blank lines part the entries; values can stand above or below the molecule they belong to.

Columns and labels:
Canis familiaris [1] = species: Canis familiaris; assay: Effect on the transmembrane potential of dog Purkinje fibers paced at a basic cycle length of stimulation of 300 ms, repolarization time to -60 mV; type: functional; conditions: Canis lupus familiaris; Purkinje fiber
In short: (§1)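 Purkinje fiber bundles were taken from pentobarbital-anesthetized mongrel dogs. They were superfused at 37.5-38.0 °C with Tyrode's (mM: NaCl 138, KCl 4, CaCl2 2, NaHCO3 24, MgCl2 0.5, Na2HPO4 1.8, dextrose 5) gassed with 95% O2-5% CO2, pH 7.3-7.4. Stimulation used 2.0 ms pulses at twice threshold. Fibers were equilibrated ≥1 h before drug. Action potentials were recorded at 4-6 sites and averaged per fiber.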

Canis familiaris [2] = species: Canis familiaris; assay: Effect on the transmembrane potential of dog Purkinje fibers paced at a basic cycle length of stimulation of 1000 ms, repolarization time to -60 mV; type: functional; conditions: Canis lupus familiaris; Purkinje fiber; in short: as §1
Canis familiaris [3] = species: Canis familiaris; assay: Effect on the transmembrane potential of dog Purkinje fibers paced at a basic cycle length of stimulation of 1000 ms, repolarization time to -60 mV at 3 uM concentration; type: functional; conditions: Canis lupus familiaris, Purkinje fiber; in short: as §1
Canis familiaris [4] = species: Canis familiaris; assay: Effect on the transmembrane potential of dog Purkinje fibers paced at a basic cycle length of stimulation of 300 ms, repolarization time to -60 mV at 3 uM concentration; type: functional; conditions: Canis lupus familiaris, Purkinje fiber; in short: as §1
Canis familiaris [5] = assay: Effect on atrial conduction time, after intravenous administration in open-chest anesthetized dogs at dose of 5.0 mg/kg; type: functional, Canis lupus familiaris, Cardiac atrium
Canis familiaris [6] = assay: Effect on ventricular conduction time, after intravenous administration in open-chest anesthetized dogs at dose of 5.0 mg/kg; type: functional, Canis lupus familiaris, Cardiac ventricle
Canis familiaris [7] = assay: Effect on ventricular effective refractory period, after intravenous administration in open-chest anesthetized dogs at dose of 1.0 mg/kg; type: functional, Canis lupus familiaris, Cardiac ventricle
In short: (§2)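 Mongrel dogs, pentobarbital-anesthetized (30 mg/kg iv plus 5 mg/kg per h), open chest. Compound given iv. Atrial and ventricular effective refractory periods and conduction times measured during pacing at 300 ms, along with heart rate and mean arterial pressure. Two doses per compound, chosen from dose-response runs. Values are % change from predrug, mean ± SE.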

Canis familiaris [8] = assay: Effect on ventricular effective refractory period, after intravenous administration in open-chest anesthetized dogs at dose of 5.0 mg/kg; type: functional, Canis lupus familiaris, Cardiac ventricle; in short: as §2
Canis familiaris [9] = assay: Effect on atrial effective refractory period, after intravenous administration in open-chest anesthetized dogs at dose of 1.0 mg/kg; type: functional, Canis lupus familiaris, Cardiac atrium
Canis familiaris [10] = assay: Effect on atrial effective refractory period, after intravenous administration in open-chest anesthetized dogs at dose of 5.0 mg/kg; type: functional, Canis lupus familiaris, Cardiac atrium
Canis familiaris [11] = assay: Effect on heart rate, after intravenous administration in open-chest anesthetized dogs at dose of 1.0 mg/kg; type: functional, Canis lupus familiaris
Canis familiaris [12] = assay: Effect on heart rate, after intravenous administration in open-chest anesthetized dogs at dose of 5.0 mg/kg; type: functional, Canis lupus familiaris
Canis familiaris [13] = assay: Effect on mean arterial pressure, after intravenous administration in open-chest anesthetized dogs at dose of 1.0 mg/kg; type: functional, Canis lupus familiaris, Artery
Canis familiaris [14] = assay: Effect on mean arterial pressure, after intravenous administration in open-chest anesthetized dogs at dose of 5.0 mg/kg; type: functional, Canis lupus familiaris, Artery
Canis familiaris [15] = assay: Effect on ventricular conduction time, after intravenous administration in open-chest anesthetized dogs at dose of 1.0 mg/kg; type: functional, Canis lupus familiaris, Cardiac ventricle
Canis familiaris [16] = assay: Effect on atrial conduction time, after intravenous administration in open-chest anesthetized dogs at dose of 1.0 mg/kg; type: functional, Canis lupus familiaris, Cardiac atrium
Canis familiaris [17] = species: Canis familiaris; assay: Effect on the transmembrane potential of dog Purkinje fibers paced at a basic cycle length of stimulation of 1000 ms, repolarization time to -60 mV, at a concentration of 0.3 uM; type: functional; conditions: Canis lupus familiaris, Purkinje fiber; in short: as §1
Canis familiaris [18] = assay: Heart rate, after intravenous administration in open-chest anesthetized dogs at dose of 0.05 mg/kg; type: functional, Canis lupus familiaris; conditions: dose 5.0 mg/kg, in the assay text read “5.0 mg/kg” for “0.05 mg/kg”; in short: as §2
Canis familiaris [19] = assay: Heart rate, after intravenous administration in open-chest anesthetized dogs at dose of 0.5 mg/kg; type: functional, Canis lupus familiaris; conditions: dose 10.0 mg/kg, in the assay text read “10.0 mg/kg” for “0.5 mg/kg”; in short: as §2
Canis familiaris [20] = assay: Ventricular conduction time, after intravenous administration in open-chest anesthetized dogs at dose of 0.5 mg/kg; type: functional, Canis lupus familiaris, Heart; conditions: dose 10.0 mg/kg, in the assay text read “10.0 mg/kg” for “0.5 mg/kg”; in short: as §2
Canis familiaris [21] = assay: Ventricular effective refractory period, after intravenous administration in open-chest anesthetized dogs at dose of 0.05 mg/kg; type: functional, Canis lupus familiaris, Heart; conditions: dose 5.0 mg/kg, in the assay text read “5.0 mg/kg” for “0.05 mg/kg”; in short: as §2
Canis familiaris [22] = assay: Ventricular effective refractory period, after intravenous administration in open-chest anesthetized dogs at dose of 0.5 mg/kg; type: functional, Canis lupus familiaris, Heart; conditions: dose 10.0 mg/kg, in the assay text read “10.0 mg/kg” for “0.5 mg/kg”; in short: as §2
Canis familiaris [23] = assay: Mean arterial pressure, after intravenous administration in open-chest anesthetized dogs at dose of 0.05 mg/kg; type: functional, Canis lupus familiaris, Artery; conditions: dose 5.0 mg/kg, in the assay text read “5.0 mg/kg” for “0.05 mg/kg”; in short: as §2
Canis familiaris [24] = assay: Mean arterial pressure, after intravenous administration in open-chest anesthetized dogs at dose of 0.5 mg/kg; type: functional, Canis lupus familiaris, Artery; conditions: dose 10.0 mg/kg, in the assay text read “10.0 mg/kg” for “0.5 mg/kg”; in short: as §2
Canis familiaris [25] = assay: Atrial conduction time, after intravenous administration in open-chest anesthetized dogs at dose of 10.0 mg/kg
Canis familiaris [26] = assay: Atrial effective refractory period, after intravenous administration in open-chest anesthetized dogs at dose of 10.0 mg/kg
Canis familiaris [27] = assay: Effect on ventricular conduction time, after intravenous administration in open-chest anesthetized dogs at dose of 2.5 mg/kg; type: functional, Canis lupus familiaris, Cardiac ventricle
Canis familiaris [28] = assay: Effect on ventricular effective refractory period, after intravenous administration in open-chest anesthetized dogs at dose of 2.5 mg/kg; type: functional, Canis lupus familiaris, Cardiac ventricle; in short: as §2
Canis familiaris [29] = assay: Effect on atrial effective refractory period, after intravenous administration in open-chest anesthetized dogs at dose of 2.5 mg/kg; type: functional, Canis lupus familiaris, Cardiac atrium
Canis familiaris [30] = assay: Effect on heart rate, after intravenous administration in open-chest anesthetized dogs at dose of 2.5 mg/kg; type: functional, Canis lupus familiaris
Canis familiaris [31] = assay: Effect on mean arterial pressure, after intravenous administration in open-chest anesthetized dogs at dose of 2.5 mg/kg; type: functional, Canis lupus familiaris, Artery
Canis familiaris [32] = assay: Effect on atrial conduction time, after intravenous administration in open-chest anesthetized dogs at dose of 2.5 mg/kg; type: functional, Canis lupus familiaris, Cardiac atrium
[33] = Maximum rate of depolarization of the upstroke of the action potentia at 3 uM concentration
In short: (§3)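 Purkinje fiber bundles from pentobarbital-anesthetized mongrel dogs, superfused at 37.5-38.0 °C with Tyrode's solution (95% O2-5% CO2, pH 7.3-7.4). Stimulation with 2.0 ms square pulses at 2× threshold. Fibers equilibrated at least 1 h before drug. Action potentials recorded at four to six sites, control vs drug, and averaged per fiber.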

[34] = Maximum rate of depolarization of the upstroke of the action potential at 3 uM concentration; design: unit not given beside the values; in short: as §3

SMILES: CS(=O)(=O)Nc1ccc(S(=O)(=O)N2CCNc3nc4ccccc4n3CC2)cc1
APD60 (Canis familiaris [1]): 24 | APD60 (Canis familiaris [2]): 42

SMILES: Cl.Cn1c(N2CCN(S(=O)(=O)c3ccc(NS(C)(=O)=O)cc3)CC2)nc2ccccc21
APD60 (Canis familiaris [3]): 57 | APD60 (Canis familiaris [4]): 36 | Change (Canis familiaris [5]): -3% | Change (Canis familiaris [6]): 2% | Change (Canis familiaris [7]): 13% | Change (Canis familiaris [8]): 25% | Change (Canis familiaris [9]): 22% | Change (Canis familiaris [10]): 40% | Change (Canis familiaris [11]): -17% | Change (Canis familiaris [12]): -37% | Change (Canis familiaris [13]): 2% | Change (Canis familiaris [14]): 3% | Change (Canis familiaris [15]): -4% | Change (Canis familiaris [16]): 3%

SMILES: CN(CCN(C)S(=O)(=O)c1ccc(NS(C)(=O)=O)cc1)c1ncc2ccccc2n1
APD60 (Canis familiaris [1]): 18 | APD60 (Canis familiaris [2]): 29

SMILES: CN(CCN1CCn2c1nc1ccccc12)S(=O)(=O)c1ccc(NS(C)(=O)=O)cc1.Cl
APD60 (Canis familiaris [17]): 30 | APD60 (Canis familiaris [1]): 16 | APD60 (Canis familiaris [2]): 30 | Change (Canis familiaris [18]): -15% | Change (Canis familiaris [19]): -24% | Change (Canis familiaris [20]): -5% | Change (Canis familiaris [21]): 18% | Change (Canis familiaris [22]): 19% | Change (Canis familiaris [23]): -9% | Change (Canis familiaris [24]): -8% | Change (Canis familiaris [25]): 3% | Change (Canis familiaris [26]): 66%

SMILES: CC(C)NCC(O)c1ccc(NS(C)(=O)=O)cc1 (configuration not stated) [SOTALOL]
APD60 (Canis familiaris [1]): 18 | APD60 (Canis familiaris [2]): 56 | Change (Canis familiaris [5]): -7% | Change (Canis familiaris [27]): -1% | Change (Canis familiaris [6]): -1% | Change (Canis familiaris [28]): 19% | Change (Canis familiaris [8]): 25% | Change (Canis familiaris [29]): 42% | Change (Canis familiaris [10]): 57% | Change (Canis familiaris [30]): -27% | Change (Canis familiaris [12]): -28% | Change (Canis familiaris [31]): -16% | Change (Canis familiaris [14]): -17% | Change (Canis familiaris [32]): -5%

Vmax [33]: 6 | Vmax [34]: 1
SMILES: CN(CCNc1nc2ccccc2n1C)S(=O)(=O)c1ccc(NS(C)(=O)=O)cc1.Cl
APD60 (Canis familiaris [3]): 67 | APD60 (Canis familiaris [4]): 19

SMILES: CN(CCN(C)c1ccc2ccccc2n1)C(=O)c1ccc(NS(C)(=O)=O)cc1
APD60 (Canis familiaris [1]): 17 | APD60 (Canis familiaris [2]): 36

SMILES: CNc1nc2ccccc2n1CCN(C)S(=O)(=O)c1ccc(NS(C)(=O)=O)cc1
APD60 (Canis familiaris [1]): 28 | APD60 (Canis familiaris [2]): 47
